According to ChEMBL document CHEMBL1153726, “Synthesis and anticancer activity of sclerophytin-inspired hydroisobenzofurans” (Bioorg Med Chem Lett, 2009):

Legend:
Type in all cases: functional
T47D [1] = test: Growth inhibition of human T47D cells at 1 nM after 96 hrs by MTT assay; design: scale not given: the % may be the effect or the level left
MCF7 = test: Growth inhibition of human MCF7 cells at 1 nM after 96 hrs by MTT assay; design: scale not given: the % may be the effect or the level left
RXF 393 [2] = test: Growth inhibition of human RXF393 cells at 1 nM after 96 hrs by MTT assay; design: scale not given: the % may be the effect or the level left
SK-MEL-5 = test: Growth inhibition of human SK-MEL-5 cells at 1 nM after 96 hrs by MTT assay; design: scale not given: the % may be the effect or the level left
Malme-3M = test: Growth inhibition of human MALME-3M cells at 1 nM after 96 hrs by MTT assay; design: scale not given: the % may be the effect or the level left
SR [3] = test: Growth inhibition of human SR cells at 1 nM after 96 hrs by MTT assay; design: scale not given: the % may be the effect or the level left
HL-60(TB) = test: Growth inhibition of human HL-60(TB) cells at 1 nM after 96 hrs by MTT assay; design: scale not given: the % may be the effect or the level left
SN12C [4] = test: Growth inhibition of human SN12C cells at 10 uM after 96 hrs by MTT assay; design: scale not given: the % may be the effect or the level left
RXF 393 [5] = test: Growth inhibition of human RXF393 cells at 10 uM after 96 hrs by MTT assay; design: scale not given: the % may be the effect or the level left
A498 = test: Growth inhibition of human A498 cells at 10 uM after 96 hrs by MTT assay; design: scale not given: the % may be the effect or the level left
OVCAR-8 [6] = test: Growth inhibition of human OVCAR8 cells at 10 uM after 96 hrs by MTT assay; design: scale not given: the % may be the effect or the level left
OVCAR-5 [7] = test: Growth inhibition of human OVCAR5 cells at 10 uM after 96 hrs by MTT assay; design: scale not given: the % may be the effect or the level left
OVCAR-4 = test: Growth inhibition of human OVCAR4 cells at 10 uM after 96 hrs by MTT assay; design: scale not given: the % may be the effect or the level left
IGROV-1 = test: Growth inhibition of human IGROV1 cells at 10 uM after 96 hrs by MTT assay; design: scale not given: the % may be the effect or the level left
MDA-MB-435 [8] = test: Growth inhibition of human MDA-MB-435 cells at 10 uM after 96 hrs by MTT assay; design: scale not given: the % may be the effect or the level left
NCI-H23 = test: Growth inhibition of human NCI-H23 cells at 10 uM after 96 hrs by MTT assay; design: scale not given: the % may be the effect or the level left
[9] = Growth inhibition of human RPMI8266 cells at 10 uM after 96 hrs by MTT assay; design: scale not given: the % may be the effect or the level left
SF-268 = test: Growth inhibition of human SF268 cells after 96 hrs by MTT assay; conditions: SF-268, 96 h
Summary of the method: (§1)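 Tested in the NCI 60-cell-line panel in five-dose format; GI50 and LC50 values reported for each cell line.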

LOX IMVI = test: Growth inhibition of human LOXIMVI cells after 96 hrs by MTT assay
Summary of the method: (§2)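 Run in the NCI 60 human tumour cell line panel as a five-dose assay. GI50 and LC50 were reported for each cell line.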

MDA-MB-435 [10] = test: Growth inhibition of human MDA-MB-435 cells after 96 hrs by MTT assay; conditions: MDA-MB-435, 96 h; summary of the method: as §2
MDA-MB-231 = test: Growth inhibition of human MDA-MB-231 cells after 96 hrs by MTT assay; conditions: MDA-MB-231, 96 h; summary of the method: as §2
A549 = test: Growth inhibition of human A549 cells at 10 nM after 96 hrs by MTT assay; design: scale not given: the % may be the effect or the level left
NCI-H226 = test: Growth inhibition of human NCI-H226 cells after 96 hrs by MTT assay; conditions: NCI-H226, 96 h; summary of the method: as §2
[11] = Growth inhibition of human […] cells after 96 hrs by MTT assay; summary of the method: as §1
K562 = test: Growth inhibition of human K562 cells after 96 hrs by MTT assay; conditions: K562, 96 h; summary of the method: as §2
T47D [12] = test: Growth inhibition of human T47D cells at 1 uM after 96 hrs by MTT assay; design: scale not given: the % may be the effect or the level left
OVCAR-5 [13] = test: Growth inhibition of human OVCAR5 cells at 1 uM after 96 hrs by MTT assay; design: scale not given: the % may be the effect or the level left
T47D [14] = test: Growth inhibition of human T47D cells at 100 nM after 96 hrs by MTT assay; design: scale not given: the % may be the effect or the level left
CAKI-1 = test: Growth inhibition of human Caki1 cells at 100 nM after 96 hrs by MTT assay; design: scale not given: the % may be the effect or the level left
SF-539 = test: Growth inhibition of human SF539 cells at 100 nM after 96 hrs by MTT assay; design: scale not given: the % may be the effect or the level left
NCI-H460 = test: Growth inhibition of human NCI-H460 cells at 100 nM after 96 hrs by MTT assay; design: scale not given: the % may be the effect or the level left
SR [15] = test: Growth inhibition of human SR cells at 100 nM after 96 hrs by MTT assay; design: scale not given: the % may be the effect or the level left
SN12C [16] = test: Growth inhibition of human SN12C cells at 10 nM after 96 hrs by MTT assay; design: scale not given: the % may be the effect or the level left
OVCAR-8 [17] = test: Growth inhibition of human OVCAR8 cells at 10 nM after 96 hrs by MTT assay; design: scale not given: the % may be the effect or the level left
OVCAR-5 [18] = test: Growth inhibition of human OVCAR5 cells at 10 nM after 96 hrs by MTT assay; design: scale not given: the % may be the effect or the level left
SK-MEL-2 = test: Growth inhibition of human SK-MEL-2 cells at 10 nM after 96 hrs by MTT assay; design: scale not given: the % may be the effect or the level left
SNB-19 = test: Growth inhibition of human SNB19 cells at 10 nM after 96 hrs by MTT assay; design: scale not given: the % may be the effect or the level left
HCC 2998 = test: Growth inhibition of human HCC2998 cells at 10 nM after 96 hrs by MTT assay; design: scale not given: the % may be the effect or the level left
COLO 205 = test: Growth inhibition of human COLO205 cells at 10 nM after 96 hrs by MTT assay; design: scale not given: the % may be the effect or the level left
UACC-257 = test: Growth inhibition of human UACC257 cells at 1 uM after 96 hrs by MTT assay; design: scale not given: the % may be the effect or the level left
SW-620 = test: Growth inhibition of human SW620 cells at 1 uM after 96 hrs by MTT assay; design: scale not given: the % may be the effect or the level left
[19] = read-out: LC50 (the source's name)
[20] = read-out: Log10GI50 (converted)
[21] = read-out: Log10LC50 (converted)

In the case of `C=C(C)[C@H]1CC=C(C)C2=CO[C@@H](c3ccccc3F)[C@@H]21`, the Activity (T47D [1]) is reported as 98%, the Activity (MCF7) is reported as 93% and the Activity (RXF 393 [2]) is reported as 94%. For the same compound, the Activity (SK-MEL-5) was 91%, the Activity (Malme-3M) was 97% and the Activity (SR [3]) was 83%. It also gave an Activity (HL-60(TB)) of 104%, an Activity (SN12C [4]) of 100.7% and an Activity (RXF 393 [5]) of 98.38%. For the same compound, the Activity (A498) was 104.48%, the Activity (OVCAR-8 [6]) was 94.8% and the Activity (OVCAR-5 [7]) was 100.16%. It also gave an Activity (OVCAR-4) of 88.01%, an Activity (IGROV-1) of 65.74% and an Activity (MDA-MB-435 [8]) of 109.16%. For the same compound, the Activity (NCI-H23) was 95.4%, the Activity [9] was 18.49% and the GI50 (SF-268; read-out: GI50) was 6.95 µM. It also gave a CC50 (SF-268; [19]) of 62.9 µM, a GI50 (SF-268; [20]) of 6.92 µM and a CC50 (SF-268; [21]) of 63.1 µM. The TGI (SF-268; read-out: Log10TGI (converted)) was 23.4 µM, the TGI (SF-268; read-out: TGI) was 23.4 µM and the GI50 (LOX IMVI; read-out: GI50) was 4.3 µM. For the same compound, the CC50 (LOX IMVI; [19]) was 55.4 µM, the GI50 (LOX IMVI; [20]) was 4.27 µM and the CC50 (LOX IMVI; [21]) was 55 µM. It also gave a TGI (LOX IMVI; read-out: Log10TGI (converted)) of 20 µM, a TGI (LOX IMVI; read-out: TGI) of 19.8 µM and a GI50 (MDA-MB-435 [10]; read-out: GI50) of 2.65 µM. It also gave an LC50 (MDA-MB-435 [10]; read-out: LC50) of 66.3 µM, a GI50 (MDA-MB-435 [10]; [20]) of 2.63 µM and an LC50 (MDA-MB-435 [10]; [21]) of 66.1 µM. The TGI (MDA-MB-435 [10]; read-out: Log10TGI (converted)) was 11.5 µM, the TGI (MDA-MB-435 [10]; read-out: TGI) was 11.4 µM and the GI50 (MDA-MB-231; read-out: GI50) was 6.73 µM. The CC50 (MDA-MB-231; [19]) was 55.9 µM, the GI50 (MDA-MB-231; [20]) was 6.76 µM and the CC50 (MDA-MB-231; [21]) was 56.2 µM. For the same compound, the TGI (MDA-MB-231; read-out: Log10TGI (converted)) was 22.4 µM, the TGI (MDA-MB-231; read-out: TGI) was 22.3 µM and the Activity (A549) was 89%. The GI50 (NCI-H226; read-out: GI50) was 3.82 µM, the CC50 (NCI-H226; [19]) was 50.6 µM and the GI50 (NCI-H226; [20]) was 3.8 µM. The CC50 (NCI-H226; [21]) was 50.1 µM, the TGI (NCI-H226; read-out: Log10TGI (converted)) was 19.1 µM and the TGI (NCI-H226; read-out: TGI) was 18.9 µM. The GI50 ([11]; read-out: GI50) was 0.148 µM, the CC50 [11, 19] was 9.36 µM and the GI50 [11, 20] was 0.148 µM. For the same compound, the CC50 [11, 21] was 9.33 µM, the TGI ([11]; read-out: Log10TGI (converted)) was 2 µM and the TGI ([11]; read-out: TGI) was 2.01 µM. For the same compound, the GI50 (K562; read-out: GI50) was 2.04 µM, the CC50 (K562; [19]) was 49.3 µM and the GI50 (K562; [20]) was 2.04 µM. For the same compound, the CC50 (K562; [21]) was 49 µM, the TGI (K562; read-out: Log10TGI (converted)) was 13.2 µM and the TGI (K562; read-out: TGI) was 13.2 µM. For the same compound, the Activity (T47D [12]) was 2%, the Activity (OVCAR-5 [13]) was 126% and the Activity (T47D [14]) was 76%. For the same compound, the Activity (CAKI-1) was 87%, the Activity (SF-539) was 84% and the Activity (NCI-H460) was 82%. It also gave an Activity (SR [15]) of 47%, an Activity (SN12C [16]) of 87% and an Activity (OVCAR-8 [17]) of 97%. For the same compound, the Activity (OVCAR-5 [18]) was 84%, the Activity (SK-MEL-2) was 82% and the Activity (SNB-19) was 89%. It also gave an Activity (HCC 2998) of 89%, an Activity (COLO 205) of 84% and an Activity (UACC-257) of 44%. For the same compound, the Activity (SW-620) was 23%.
